The term AUC denotes the area under the concentration-time curve, a measure of exposure. The low end stands for low exposure, the high end for high exposure.

Among the data in ChEMBL document CHEMBL4219218, “P3-P4 ureas and reverse carbamates as potent HCV NS3 protease inhibitors: Effective transposition of the P4 hydrogen bond donor” (Bioorg Med Chem Lett, 2018) are concentration and AUC values, retold here.

The nature of series [1]: Drug level in Sprague-Dawley rat liver at 15 mg/kg administered intraduodenally as single dose measured at 4 hrs by LC/MS/MS method. As to conditions: read-out: Drug uptake. Format: ADME, organism-based. A digest of the protocol: (§1)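 Single intraduodenal dose of 15 mg/kg to rats, n = 2. Plasma and liver exposure measured over a 4 h period, with a 4 h endpoint.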
Series [2] is described as follows: AUC in Sprague-Dawley rat plasma at 15 mg/kg administered intraduodenally as single dose measured at 4 hrs by LC/MS/MS method. Format: ADME, organism-based. Set-up: dose 15 mg/kg, time < 4 hr, route intraduodenal. An outline of the steps: as §1

As for `C=C[C@@H]1C[C@]1(NC(=O)[C@@H]1C[C@@H](Oc2nccc3cc(OC)ccc23)CN1C(=O)[C@@H](NC(=O)OC(C)(C)C)C(C)(C)C)C(=O)NS(=O)(=O)C1CC1`, the concentration at 4 h in series [1] worked out at 64700 ng/g. Also, the exposure (AUC) at 4 h in series [2] was 7420 ng·h/mL.
On the same counts, the results for `C=C[C@@H]1C[C@]1(NC(=O)[C@@H]1C[C@@H](Oc2cc(-c3ccccc3)nc3cc(OC)ccc23)CN1C(=O)[C@@H](NC(=O)OC(C)(C)C)C(C)(C)C)C(=O)NS(=O)(=O)C1CC1` are 7850 ng/g and 61 ng·h/mL.
For the compound `C=C[C@@H]1C[C@]1(NC(=O)[C@@H]1C[C@@H](Oc2nccc3cc(OC)ccc23)CN1C(=O)[C@@H](NC(=O)NC(C)(C)C)C(C)(C)C)C(=O)NS(=O)(=O)C1CC1`, the concentration at 4 h in series [1] is 1110 ng/g. The AUC at 4 h in series [2] turned out to be 497 ng·h/mL.
Turning to `C=C[C@@H]1C[C@]1(NC(=O)[C@@H]1C[C@@H](Oc2cc(-c3ccccc3)nc3cc(OC)ccc23)CN1C(=O)[C@H]([C@@H](C)CC)N(C)C(=O)NC1CCCC1)C(=O)NS(=O)(=O)C1CC1`, in series [1], the concentration at 4 h was determined as 1240 ng/g.
With `C=C[C@@H]1C[C@]1(NC(=O)[C@@H]1C[C@@H](Oc2cc(-c3ccccc3)nc3cc(OC)ccc23)CN1C(=O)[C@@H](NC(=O)NC(C)(C)C)C(C)(C)C)C(=O)NS(=O)(=O)C1CC1`, the concentration at 4 h in series [1] came out at 72 ng/g. Also, in series [2], the AUC at 4 h is 17 ng·h/mL.
With `C=C[C@@H]1C[C@]1(NC(=O)[C@@H]1C[C@@H](Oc2nccc3cc(OC)ccc23)CN1C(=O)[C@@H](NC(=O)N[C@H](COC)C(C)(C)C)C(C)(C)C)C(=O)NS(=O)(=O)C1CC1`, in series [1], the concentration at 4 h is 838 ng/g. Also, the exposure (AUC) at 4 h in series [2] is 3280 ng·h/mL.
With `C=C[C@@H]1C[C@]1(NC(=O)[C@@H]1C[C@@H](Oc2nccc3cc(OC)ccc23)CN1C(=O)[C@@H](NC(=O)N[C@H](C(=O)N1CCN(c2ncccn2)CC1)C(C)(C)C)C(C)(C)C)C(=O)NS(=O)(=O)C1CC1`, the concentration at 4 h in series [1] came to 87 ng/g. Besides, the exposure (AUC) at 4 h in series [2] came out at 1630 ng·h/mL.
For `C=C[C@@H]1C[C@]1(NC(=O)[C@@H]1C[C@@H](Oc2cc(-c3ccccc3)nc3cc(OC)ccc23)CN1C(=O)[C@@H](OC(=O)NC1CCCC1)C(C)(C)C)C(=O)NS(=O)(=O)C1CC1` the same measures were 3430 ng/g and 95 ng·h/mL.
Regarding `C=C[C@@H]1C[C@]1(NC(=O)[C@@H]1C[C@@H](Oc2cc(-c3ccccc3)nc3cc(OC)ccc23)CN1C(=O)[C@H]([C@@H](C)CC)N(C)C(=O)NC(C)(C)C)C(=O)NS(=O)(=O)C1CC1`, in series [1], the concentration at 4 h came to 1780 ng/g. For the same compound, the AUC at 4 h in series [2] came out at 16 ng·h/mL.
Regarding `C=C[C@@H]1C[C@]1(NC(=O)[C@@H]1C[C@@H](Oc2nccc3cc(OC)ccc23)CN1C(=O)[C@@H](NC(=O)N[C@H](C(=O)O)C(C)(C)C)C(C)(C)C)C(=O)NS(=O)(=O)C1CC1`, the AUC at 4 h in series [2] turned out to be 91 ng·h/mL.
On to `C=C[C@@H]1C[C@]1(NC(=O)[C@@H]1C[C@@H](Oc2nccc3cc(OC)ccc23)CN1C(=O)[C@@H](NC(=O)N[C@H](C(=O)OC(C)(C)C)C(C)(C)C)C(C)(C)C)C(=O)NS(=O)(=O)C1CC1`, for which the concentration at 4 h in series [1] stood at 4850 ng/g. This compound showed an exposure (AUC) at 4 h in series [2] of 632 ng·h/mL.
In the case of `C=C[C@@H]1C[C@]1(NC(=O)[C@@H]1C[C@@H](Oc2cc(-c3ccccc3)nc3cc(OC)ccc23)CN1C(=O)[C@@H](OC(=O)NC(C)C)C(C)(C)C)C(=O)NS(=O)(=O)C1CC1`, the concentration at 4 h in series [1] stood at 430 ng/g.
Turning to `C=C[C@@H]1C[C@]1(NC(=O)[C@@H]1C[C@@H](Oc2cc(-c3ccccc3)nc3cc(OC)ccc23)CN1C(=O)[C@@H](OC(=O)NC(C)(C)C)C(C)(C)C)C(=O)NS(=O)(=O)C1CC1`, the concentration at 4 h in series [1] is 3770 ng/g. The compound also gave an AUC at 4 h in series [2] of 82 ng·h/mL.
For `C=C[C@@H]1C[C@]1(NC(=O)[C@@H]1C[C@@H](Oc2cc(-c3ccccc3)nc3cc(OC)ccc23)CN1C(=O)[C@@H](NC(=O)N(C)C(C)(C)C)C(C)(C)C)C(=O)NS(=O)(=O)C1CC1` the same measures were 2600 ng/g and 32 ng·h/mL.
